Experimental data as given in ChEMBL document CHEMBL1687901 (J Med Chem, 2011).
Values after ≈ are worked out from the molar mass of the structure shown.

Legend:
[1] = tested on: Streptococcus pneumoniae; test: Antibacterial activity against Streptococcus pneumoniae ATCC 49619 by CLSI M07-A8 method; type: functional
[2] = in vivo; conditions: Sprague-Dawley, rat, iv, 1 mg/kg
[3] = AUC in Sprague-Dawley rat at 1 mg/kg, iv and 10 mg/kg, po; type: ADME, organism-based; conditions: plasma
[4] = Clearance in Sprague-Dawley rat at 1 mg/kg, iv and 10 mg/kg, po; type: ADME, organism-based; conditions: in vivo
[5] = tested on: Klebsiella pneumoniae; test: Antibacterial activity against Klebsiella pneumoniae ATCC 13883 by CLSI M07-A8 method; type: functional
[6] = tested on: Streptococcus pneumoniae; test: Antibacterial activity against Streptococcus pneumoniae by CLSI M07-A8 method; type: functional
[7] = tested on: Staphylococcus aureus; test: Antibacterial activity against Staphylococcus aureus ATCC 13709 infected in iv dosed mouse septicemia model assessed as mouse protection after 48 hrs; type: functional; conditions: ATCC 13709, iv, read-out: PD50
In short: (§1)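 Mice were challenged intraperitoneally with bacteria mixed with 5% mucin. For S. aureus ATCC 13709 (Smith) the inoculum was 2.1 × 10^6 cfu/mouse, and for E. coli ATCC 25922 it was 2.0 × 10^7 cfu/mouse. PD50 in mg/kg was calculated from survival at 48 h.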

[8] = tested on: Staphylococcus aureus; test: Antibacterial activity against Staphylococcus aureus by CLSI M07-A8 method; type: functional
[9] = tested on: Haemophilus influenzae; test: Antibacterial activity against Haemophilus influenzae by CLSI M07-A8 method; type: functional
[10] = tested on: Escherichia coli; test: Antibacterial activity against tetracycline-resistant Escherichia coli isolate 155 harboring tet(A) gene by CLSI M07-A8 method; type: functional
In short: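 MICs were determined by CLSI broth microdilution in freshly prepared cation-adjusted Mueller Hinton broth, kept at 4 °C before use. Defibrinated horse blood was added as appropriate. The highest concentration tested was 32 μg/mL. Runs met QC ranges for comparator antibiotics with ATCC quality control strains.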

[11] = tested on: Escherichia coli; test: Antibacterial activity against Escherichia coli by CLSI M07-A8 method; type: functional
[12] = tested on: Rattus norvegicus; test: Oral bioavailability in Sprague-Dawley rat at 1 mg/kg, iv and 10 mg/kg, po; type: ADME, organism-based; conditions: in vivo
[13] = tested on: Escherichia coli; test: Antibacterial activity against Escherichia coli ATCC 25922 infected in iv dosed mouse septicemia model assessed as mouse protection after 48 hrs; type: functional; conditions: ATCC 25922, iv, read-out: PD50; in short: as §1
[14] = tested on: Escherichia coli; test: Inhibition of protein synthesis in Escherichia coli S30 extract by coupled transcription/translation assay; type: functional
In short: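 Coupled transcription/translation used an E. coli S30 extract with a firefly luciferase reporter. Compounds were diluted in water and tested as a three-point titration in duplicate. Reactions ran 1 h at 37 °C and were stopped on ice for 5 min, then luciferase substrate was added and luminescence read. Percent inhibition was calculated against uninhibited controls averaged per plate, and IC50 derived.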

[15] = tested on: Escherichia coli; test: Antibacterial activity against Escherichia coli ATCC 25922 by CLSI M07-A8 method; type: functional
[16] = tested on: Staphylococcus aureus; test: Antibacterial activity against wild type Staphylococcus aureus Smith ATCC 13709 by CLSI M07-A8 method; type: functional
[17] = tested on: Staphylococcus aureus; test: Antibacterial activity against tetracycline-resistant Staphylococcus aureus isolate 158 harboring tet(K) gene by CLSI M07-A8 method; type: functional
In short: (§2)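 MICs were determined by CLSI broth microdilution in freshly prepared cation-adjusted Mueller Hinton broth, kept at 4 °C before use. Defibrinated horse blood was added as appropriate. Runs met QC ranges for comparator antibiotics with ATCC quality control strains.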

[18] = tested on: Streptococcus pneumoniae; test: Antibacterial activity against tetracycline-resistant Streptococcus pneumoniae isolate 160 harboring tet(M) gene by CLSI M07-A8 method; type: functional; in short: as §2
[19] = Half life in Sprague-Dawley rat at 1 mg/kg, iv and 10 mg/kg, po; type: ADME, organism-based; conditions: in vivo
[20] = tested on: Staphylococcus aureus; test: Antibacterial activity against tetracycline-resistant Staphylococcus aureus isolate 161 harboring tet(M) gene by CLSI M07-A8 method; type: functional; in short: as §2
[21] = tested on: Staphylococcus aureus; test: Antibacterial activity against Staphylococcus aureus ATCC 13709 infected in mouse septicemia model assessed as mouse survival at 0.05 to 10 mg/kg, iv after 48 hrs; conditions: dose mg/kg 0.05-10

Molecule CN(C)c1cc(NC(=O)CNC(C)(C)C)c(O)c2c1C[C@H]1C[C@H]3[C@H](N(C)C)C(O)=C(C(N)=O)C(=O)[C@@]3(O)C(O)=C1C2=O [TIGECYCLINE] has an MIC [1] of 0.016 µg/mL (≈ 0.0273 µM), a Vd [2] of 6.12 L/kg and an AUC [3] of 1050 ng·h/mL. For the same molecule, the clearance [4] was 15.5 mL/min/kg, the MIC [5] was 0.125 µg/mL (≈ 0.213 µM) and the MIC [6] was ≤ 0.016 µg/mL. For the same molecule, the MIC50 [6] was ≤ 0.016 µg/mL, the MIC90 [6] was ≤ 0.016 µg/mL and the ED50 [7] was 0.35 mg/kg. For the same molecule, the MIC50 [8] was 0.063 µg/mL (≈ 0.108 µM), the MIC90 [8] was 1 µg/mL (≈ 1.71 µM) and the MIC50 [9] was 0.5 µg/mL (≈ 0.854 µM). The MIC90 [9] was 0.5 µg/mL (≈ 0.854 µM), the MIC [10] was 0.5 µg/mL (≈ 0.854 µM) and the MIC50 [11] was 0.25 µg/mL (≈ 0.427 µM). It also gave an MIC90 [11] of 0.5 µg/mL (≈ 0.854 µM), an F [12] of 1.1% and an ED50 [13] of 2.1 mg/kg. For the same molecule, the IC50 [14] was 0.47 µg/mL (≈ 0.803 µM), the MIC [15] was 0.125 µg/mL (≈ 0.213 µM) and the MIC [16] was 0.063 µg/mL (≈ 0.108 µM). For the same molecule, the MIC [17] was 0.063 µg/mL (≈ 0.108 µM), the MIC [18] was 0.016 µg/mL (≈ 0.0273 µM) and the half-life [19] was 4.6 h. It also gave an MIC [20] of 0.125 µg/mL (≈ 0.213 µM).

CN(C)c1ncc(O)c2c1C[C@H]1C[C@H]3[C@H](N(C)C)C(O)=C(C(N)=O)C(=O)[C@@]3(O)C(O)=C1C2=O.Cl.Cl gave an MIC [1] of 0.063 µg/mL, a Vd [2] of 4.18 L/kg and an AUC [3] of 1090 ng·h/mL. For the same molecule, the clearance [4] was 15.3 mL/min/kg, the MIC [5] was 0.25 µg/mL and the MIC50 [6] was 2 µg/mL. For the same molecule, the MIC90 [6] was 4 µg/mL, the ED50 [7] was < 0.3 mg/kg and the MIC [8] was ≤ 0.016 µg/mL. For the same molecule, the MIC50 [8] was ≤ 0.016 µg/mL, the MIC90 [8] was 16 µg/mL and the MIC50 [9] was 0.5 µg/mL. For the same molecule, the MIC90 [9] was 2 µg/mL, the MIC [10] was > 32 µg/mL and the MIC50 [11] was 0.25 µg/mL. The MIC90 [11] was > 32 µg/mL, the Survival [21] was 100% and the F [12] was 12.7%. For the same molecule, the ED50 [13] was 4.3 mg/kg, the IC50 [14] was 0.76 µg/mL and the MIC [15] was 0.125 µg/mL. It also gave an MIC [16] of 0.031 µg/mL, an MIC [17] of 2 µg/mL and an MIC [18] of 8 µg/mL. It also gave a half-life [19] of 3.1 h and an MIC [20] of 16 µg/mL.
